Data as given in ChEMBL document CHEMBL1134326, “C-16 artemisinin derivatives and their antimalarial and cytotoxic activities: syntheses of artemisinin monomers, dimers, trimers, and tetramers by nucleophilic additions to artemisitene” (J Med Chem, 2001).

What was measured:
[1] = Cytotoxicity against KB cells.; assay type: functional, cell-based; settings: Homo sapiens
In short: (§1)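 Colorimetric cytotoxicity assay after Skehan on KB, BC and vero cell lines. Maximum concentration tested 130 µM. Ellipticine was the positive control. IC50 is reported in µM.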

[2] = Therapeutic index (TI) determined as IC50 of vero cells to that of EC50; assay type: cell-based; settings: plasmodium falciparum, read-out: TI
BC [3] = experiment: Cytotoxicity against BC cells.; assay type: functional, cell-based; settings: Homo sapiens; in short: as §1
Vero = experiment: Cytotoxicity against vero cells.; assay type: functional, cell-based; settings: Chlorocebus sabaeus; in short: as §1
Plasmodium falciparum = experiment: Antimalarial activity against Plasmodium falciparum; assay type: functional, organism-based
In short: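 P. falciparum K1 (multidrug-resistant), asexual erythrocytic stage kept in continuous in vitro culture; microculture radioisotope method after Desjardins. EC50 is the concentration giving 50% reduction in parasite growth, measured as [3H]hypoxanthine uptake. Artemisinin and dihydroartemisinin served as standards.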

KB = experiment: Cytotoxicity against KB cells; assay type: functional, cell-based; settings: Homo sapiens; in short: as §1
BC [4] = experiment: Cytotoxicity against BC cells; assay type: functional, cell-based; settings: Homo sapiens; in short: as §1

| Compound | IC50 [1] | selectivity ratio [2] | IC50 (BC [3]) | IC50 (Vero) | EC50 (Plasmodium falciparum) | IA (KB) | IA (BC [4]) |
| --- | --- | --- | --- | --- | --- | --- | --- |
| CC1CCC2C(CC3(Cc4cccc(F)c4)C(=O)OC4OC5(C)CCC6C(C)CCC3C46OO5)C(=O)OC3OC4(C)CCC1C32OO4 (stereo unspecified) | 4000 nM | 2.6 | 3500 nM | 5500 nM | 2.1 nM | – | – |
| C[C@@H]1CC[C@H]2[C@@H](Cc3ccc(F)cc3)C(=O)O[C@@H]3O[C@]4(C)CC[C@@H]1[C@]32OO4 | – | 1.9 | – | > 130000 nM | 6.7 nM | Cytotoxic | Cytotoxic |
| C[C@@H]1CCC2[C@H](CCCCCC[C@@H]3C(=O)O[C@@H]4O[C@@]5(C)CC[C@H]6[C@H](C)CCC3[C@@]46OO5)C(=O)O[C@@H]3O[C@]4(C)CC[C@@H]1C23OO4 (stereo partly specified) | 2300 nM | 7.1 | 1600 nM | 10000 nM | 1.4 nM | – | – |
| CCCCC[C@H]1C(=O)O[C@@H]2O[C@]3(C)CC[C@H]4[C@H](C)CC[C@@H]1[C@@]24OO3 | – | > 1.5 | – | > 130000 nM | 8.9 nM | Cytotoxic | Cytotoxic |
| CC1CCC2C(CCCCCCC3(CC4C(=O)OC5OC6(C)CCC7C(C)CCC4C57OO6)C(=O)OC4OC5(C)CCC6C(C)CCC3C46OO5)C(=O)OC3OC4(C)CCC1C32OO4 (stereo unspecified) | 1700 nM | 2.8 | 1200 nM | 6600 nM | 2.4 nM | – | – |
| CCC[C@@H]1C(=O)O[C@@H]2O[C@]3(C)CC[C@H]4[C@H](C)CC[C@@H]1[C@@]24OO3 | – | > 1.2 | – | > 130000 nM | 11 nM | Cytotoxic | Cytotoxic |
| C[C@@H]1CC[C@H]2[C@H](CCCCCCC[C@H]3C(=O)O[C@@H]4O[C@@]5(C)CC[C@H]6[C@H](C)CC[C@@H]3[C@@]46OO5)C(=O)O[C@@H]3O[C@@]4(C)CC[C@@H]1[C@]32OO4 | 760 nM | 3.1 | 360 nM | 2800 nM | 0.91 nM | – | – |
| CC1CCC2C(CSCCCCSCC3C(=O)OC4OC5(C)CCC6C(C)CCC3C46OO5)C(=O)OC3OC4(C)CCC1C32OO4 (stereo unspecified) | – | – | – | – | 5.7 nM | – | – |
| CCCCCC[C@H]1C(=O)O[C@@H]2O[C@]3(C)CC[C@H]4[C@H](C)CC[C@@H]1[C@@]24OO3 | 6200 nM | 1.2 | 5700 nM | 16000 nM | 12.9 nM | – | – |
| CC1CCC2C(CC3(CCCCc4ccccc4)C(=O)OC4OC5(C)CCC6C(C)CCC3C46OO5)C(=O)OC3OC4(C)CCC1C32OO4 (stereo unspecified) | 5700 nM | 7.1 | 1200 nM | 2400 nM | 3.4 nM | – | – |
| CC1CCC2C(CCC(=O)c3ccc[nH]3)C(=O)OC3OC4(C)CCC1C32OO4 (stereo unspecified) | – | > 1.5 | – | > 130000 nM | 8.8 nM | Cytotoxic | Cytotoxic |
| CCN(CC)C(=S)SC(CC1C(=O)O[C@@H]2O[C@]3(C)CC[C@H]4[C@H](C)CC[C@@H]1C24OO3)SC(=S)N(CC)CC (stereo partly specified) | 2500 nM | 3.5 | 2400 nM | 6600 nM | 1.9 nM | – | – |
| C[C@@H]1CC[C@H]2[C@H](Cc3ccc(F)cc3)C(=O)O[C@@H]3O[C@]4(C)CC[C@@H]1[C@]32OO4 | 35000 nM | 9.3 | 41000 nM | 120000 nM | 12.9 nM | – | – |
| C[C@@H]1CCC2[C@H](CCCCCC[C@H]3C(=O)O[C@@H]4O[C@@]5(C)CC[C@H]6[C@H](C)CCC3[C@@]46OO5)C(=O)O[C@@H]3O[C@]4(C)CC[C@@H]1C23OO4 (stereo partly specified) | 1800 nM | 9.5 | 1600 nM | 10000 nM | 10.5 nM | – | – |
| CCCCCC[C@@H]1C(=O)O[C@@H]2O[C@]3(C)CC[C@H]4[C@H](C)CC[C@@H]1[C@@]24OO3 | 6200 nM | 1 | 6200 nM | 14000 nM | 13.8 nM | – | – |
| C[C@@H]1CC[C@H]2[C@H](Cc3cccc(F)c3)C(=O)O[C@@H]3O[C@]4(C)CC[C@@H]1[C@]32OO4 | 44000 nM | 7.1 | 41000 nM | > 130000 nM | 18.2 nM | – | – |
| CCCCC1(CC2C(=O)OC3OC4(C)CCC5C(C)CCC2C35OO4)C(=O)OC2OC3(C)CCC4C(C)CCC1C24OO3 (stereo unspecified) | – | > 3 | – | > 130000 nM | 4.3 nM | Cytotoxic | Cytotoxic |
| CCCC[C@H]1C(=O)O[C@@H]2O[C@]3(C)CC[C@H]4[C@H](C)CC[C@@H]1[C@@]24OO3 | – | > 1.2 | – | > 130000 nM | 11.3 nM | Cytotoxic | Cytotoxic |
